Assay outcomes deposited in PubChem BioAssay by several laboratories.
This is a sample that favours compounds with a hit; in the whole collection about 4.8% have one here.
T cruzi inh – blocks replication of Trypanosoma cruzi | T. cruzi beta-gal in NIH3T3, luminescence, 90 h | inhibition, % (test concentration not listed) | actives 1.4% (n = 300,000);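 active = mean inhibition across valid replicates above about 55%, limit read from the data; inconclusive = mean below that limit but half or more replicates reach it; inactive = mean below it, under half of replicates reach it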;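 note: signal also drops with host cell toxicity which is not excluded here; higher percent means less beta-gal luminescence so fewer parasites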
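Test system: β-gal T. cruzi (Tulahuen C4) inside NIH/3T3 cells / Quantity: 5,000 cells/well / Measured by: luminescence from GalScreen with 0.05% NP40, read after 60 min / Medium: DMEM plus 2% FBS / Measure: parasite load inhibition, % / Reagent: Tulahuen C4 trypomastigotes, 5000/well / Schedule: co-culture of at least 90 h after 3 h attachment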
HSF1 inh – HSF1 inhibition. NIH3T3-HGL HSE-luciferase, MG132-induced, luminescence 8 h; hits give low values. actives 0.77% (n = 300,000). activity change, negative = inhibition, % at 7.5 µM (by protocol);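 active = more than half of replicate wells show activity change below -50%, luminescence cut by over half; inconclusive = some wells, but at most half, below -50%; inactive = no replicate well below -50%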;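 note: luciferase reports HSF-1 transcriptional activity via heat shock element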
697 NFkB inh – lowers PMA/ionomycin-induced NF-kB signal in 697 B cells | actives 0.33% (n = 330,000) | 697 B-cell NF-kB luciferase reporter, 16 h | AID 435022 | inhibition, % at 4 µM; in the data active = inhibition above about 35%
HSF1 activator – increases HSF-1 driven luciferase reporter signal | NIH3T3-HGL HSF-1 luciferase reporter, MG132, 8 h; 100% = twice DMSO control signal | activation, % at 9 µM | actives 1.7% (n = 300,000) | AID 504408;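 active = mean replicate activation of at least 50% with a set share of replicates each reaching 50%; inconclusive = only one of those two conditions met; inactive = mean below 50% and too few replicates reaching it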
Jurkat NFkB inh – inhibitors of the PMA/ionomycin-induced NF-kB reporter in Jurkat cells. actives 0.53% (n = 330,000). inhibition, % at 4 µM. PMA/ionomycin-induced NF-kB luciferase reporter, luminescence. AID 435003; in the data active = inhibition above about 50%
GPR7 antag – antagonists of human GPR7 (neuropeptides B/W receptor 1); GPR7-expressing cells, fluorescence antagonist assay; inhibition, % at 4.4 µM; actives 1.1% (n = 290,000); AID 1861; in the data active = inhibition above about 16%, passing the limit was not always enough;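 note: cells stimulated with the agonist NPW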
Target sequence (P48145 whole entry, looked up): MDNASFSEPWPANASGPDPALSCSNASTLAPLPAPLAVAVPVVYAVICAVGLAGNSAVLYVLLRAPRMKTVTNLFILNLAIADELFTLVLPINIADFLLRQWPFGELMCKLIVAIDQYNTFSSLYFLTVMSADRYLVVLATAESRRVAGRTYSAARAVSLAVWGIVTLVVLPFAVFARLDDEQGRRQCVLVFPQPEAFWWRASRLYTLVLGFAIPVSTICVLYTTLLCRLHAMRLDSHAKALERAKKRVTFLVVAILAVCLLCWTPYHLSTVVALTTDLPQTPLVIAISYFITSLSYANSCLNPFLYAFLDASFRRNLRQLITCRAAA
GPR7 antag cf – confirmation of human GPR7 antagonists. shares compounds with GPR7 antag. GPR7-expressing cells, calcium fluorescence antagonist mode. inhibition, % at 4.4 µM. actives 52% (n = 2,400). AID 1952; in the data active = inhibition above about 24%;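 note: stimulated with the GPR7 agonist NPW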
MCHR1 antag – MCHR1 (human) antagonism in GPR7 counter-screen. shares compounds with GPR7 antag. MCHR1-expressing cells, fluorescence antagonist assay. inhibition, % at 4.4 µM. actives 62% (n = 2,400); in the data active = inhibition above about 22%
Each line names hits and unclear results; the compound was inactive in the other large screens (follow-up assays come after a bar, where shown).

Cc1cc(NC(c2ccc(Cl)cc2)c2ccc3cccnc3c2O)no1 (stereo not drawn)	HSF1 activator inconclusive
COc1ccc(C2CC(=O)C=C(NCc3ccc4c(c3)OCO4)C2)cc1 (stereo not drawn)	none
Cc1ccc(OCCNC(=O)C2CC(=O)N(Cc3ccccc3)C2)cc1 (stereo not drawn)	none (no result: T cruzi inh, HSF1 inh, HSF1 activator, GPR7 antag)
O=C(O)CSc1nc2ccccc2[nH]1	GPR7 antag 26.6 | GPR7 antag cf inactive | MCHR1 antag inactive
O=C(Nc1ccccc1N1CCN(c2ccccc2)CC1)c1ccccc1	GPR7 antag 22.2 | GPR7 antag cf inactive | MCHR1 antag 45.0
CC(C)c1ccc(CN(C(=O)/C=C/c2ccco2)C2CCS(=O)(=O)C2)cc1 (stereo not drawn)	none
Cc1ccc(S(=O)(=O)NN2C(=O)/C(=C/c3cccn3C)SC2=S)cc1	none (no result: T cruzi inh, HSF1 inh, 697 NFkB inh, HSF1 activator, Jurkat NFkB inh)
Cc1cccc2nc3c(nc12)CCCC3	none
Cc1ccccc1CC1(CO)CCCN(C(=O)c2cc(Cl)ccc2F)C1 (stereo not drawn)	none (no result: GPR7 antag) | MCHR1 antag inactive
CCN1CCN(CCCNC(=O)c2ccc(/C=C3/Oc4ccccc4N(Cc4cccc(C)c4)C3=O)cc2)CC1	none
O=S(=O)(NC1CCCC1)c1ccc(S(=O)(=O)N2CCc3ccccc32)cc1	GPR7 antag 47 (no result: T cruzi inh, HSF1 inh, HSF1 activator) | GPR7 antag cf 62 | MCHR1 antag 61
c1ccc2c(-c3c[nH]c4ccccc34)c3ccccc3nc2c1	none
Cn1c(=O)c2c(nc(CN3CCc4ccccc4C3)n2Cc2cccc(Cl)c2)n(C)c1=O	GPR7 antag 24 | GPR7 antag cf inactive | MCHR1 antag inactive
COc1cc(OC)c(OC)cc1CNC(=O)c1cc(=O)[nH]c2ccccc12	none
COc1ccc(/C=C(\NC(=O)c2ccccc2)C(=O)NCCN2CCOCC2)cc1	none
CC(Sc1nnc(-c2cccnc2)n1-c1ccccc1)C(=O)NCc1ccc2c(c1)OCO2 (stereo not drawn)	none
CCS(=O)(=O)c1ncc(Cl)c(C(=O)Nc2ccc(S(=O)(=O)N3CCC(C)CC3)cc2)n1	T cruzi inh 62, HSF1 inh -85, GPR7 antag 58 | GPR7 antag cf 89 | MCHR1 antag 95
CCOc1c(C)cnc2c1c(=O)n(Cc1c(F)cccc1Cl)c(=O)n2C	none
CCc1ccc(C2CC(c3ccccc3Cl)Nc3nc(N)nn32)cc1 (stereo not drawn)	GPR7 antag 30.3 | GPR7 antag cf 42.3 | MCHR1 antag inactive
O=C(Nc1nc2c(F)cccc2s1)C1CC1	GPR7 antag 29 | GPR7 antag cf inactive | MCHR1 antag inactive
CCC(C)NC(=O)C1c2ccccc2C(=O)N1Cc1ccc(F)cc1 (stereo not drawn)	none
COc1ccc(NC(=S)NCCc2ccccc2)c(OC)c1	none
CC(NCc1ccc(OCc2ccc(Cl)cc2)cc1)C(O)c1ccccc1 (stereo not drawn)	GPR7 antag 27 | GPR7 antag cf 58 | MCHR1 antag 81
CC(C)c1cccc(C(C)C)c1NC(=O)Cn1c(=O)cnc2ccccc21	GPR7 antag 22.3 | GPR7 antag cf inactive | MCHR1 antag inactive
N#CCSc1ccccc1NC(=O)COC(=O)Cc1c[nH]c2ccccc12	none (no result: T cruzi inh, HSF1 inh, HSF1 activator, GPR7 antag)
COc1ccc(CNCCC(c2ccc(F)cc2)c2ccc(OC(C)C)cc2)cc1OC (stereo not drawn)	GPR7 antag 31.7 | GPR7 antag cf 42.9 | MCHR1 antag 77.2
Cc1ccc(-c2noc(=O)n2CC(=O)Nc2ccc(S(=O)(=O)NC3CC3)cc2)cc1	GPR7 antag 23.5 | GPR7 antag cf 46.9 | MCHR1 antag 30.2
COc1cc(/C=C(\C#N)C(=O)Nc2ccccn2)ccc1O	none
Cc1ccccc1CC1(CO)CCCN(C(=O)c2ccccc2Cl)C1 (stereo not drawn)	HSF1 activator 54.7, GPR7 antag 33.6 | GPR7 antag cf 32.1 | MCHR1 antag inactive
CC1CCCC(C)N1C(=O)c1ccc(S(=O)(=O)NCc2ccco2)cc1 (stereo not drawn)	GPR7 antag 31 | GPR7 antag cf inactive | MCHR1 antag 23
COC(=O)c1sccc1NC(=O)Nc1ccc(OC)c(OC)c1	none
Cc1nn(CC(=O)Nc2cccc(C(F)(F)F)c2)c(=O)c2cccn12	none
C/C(=N\NC(=O)C1CC1)c1ccc(OC(F)F)cc1	none
COc1ccc(C2CC(c3cccc(OC)c3)n3nc(N)nc3N2)cc1 (stereo not drawn)	GPR7 antag 39.3 | GPR7 antag cf inactive | MCHR1 antag inactive
O=C(CN1C(=O)NC2(CCCC2)C1=O)Nc1ccc(F)c(Cl)c1	none
C/C=C/c1ccc(OCC(=O)O)c(OC)c1	none
O=C(c1cc(-c2ccccc2Cl)on1)N1CCCC1	GPR7 antag 26.8 | GPR7 antag cf inactive | MCHR1 antag inactive
CCN1CCc2c(sc(NC(=O)Nc3ccc(Cl)c(Cl)c3)c2C(N)=O)C1	GPR7 antag 58 (no result: T cruzi inh, HSF1 inh, 697 NFkB inh, HSF1 activator, Jurkat NFkB inh) | GPR7 antag cf 60 | MCHR1 antag 81
Cc1ccc(NC(=O)CN2C(=O)NC(C)(c3ccc(Cl)cc3)C2=O)cc1 (stereo not drawn)	GPR7 antag 22.5 | GPR7 antag cf 42.7 | MCHR1 antag 28.5
CC(NC(=O)Cn1c(NCCO)nc2ccccc21)C1CC2CCC1C2 (stereo not drawn)	GPR7 antag 33 | GPR7 antag cf 27 | MCHR1 antag inactive
Cc1c(N)cccc1-n1cnnn1	GPR7 antag 23.5 | GPR7 antag cf inactive | MCHR1 antag inactive
Cc1ccc(SCC(=O)Nc2ccc(N3CCN(C)CC3)c(F)c2)c(C)c1	GPR7 antag 38 | GPR7 antag cf inactive | MCHR1 antag inactive
Cn1c(=O)[nH]c(=O)c2c1nc(N1CCCC1)n2CCCSc1nc2ccccc2o1	none
CC(Sc1nnc(Cc2cccs2)n1C1CC1)C(=O)NC1CCS(=O)(=O)C1 (stereo not drawn)	none (no result: T cruzi inh, HSF1 inh, HSF1 activator, GPR7 antag)
CCOc1ccc([N+](=O)[O-])cc1CNC1CCCCCCC1	GPR7 antag 54.0 | GPR7 antag cf 38.2 | MCHR1 antag inactive
NCCSc1c(-c2ccccc2)[nH]c2ccccc12	GPR7 antag 21 | GPR7 antag cf inactive | MCHR1 antag 23
COCCN(C(=O)C(C)C)c1nnc(-c2ccc(C)cc2)s1	none
COc1cccc(C2CC(c3ccc(Cl)cc3Cl)n3nc(N)nc3N2)c1 (stereo not drawn)	GPR7 antag 26.9 | GPR7 antag cf inactive | MCHR1 antag inactive
